Measured values of several laboratories.
Lines come from different studies, so protocols differ.
Read-out: cell growth or viability

CCOCCOCCOCCNC(=S)NCCCC[C@H](NS(C)(=O)=O)C(=O)N[C@@H](C)C(=O)N[C@@H](CCCNC(=N)N)C(N)=O — EC50 (HEK-293T; MTT; 72 h): > 100 µM
Cc1cc(Nc2ccc(C(=O)N/N=C/c3nc4ccccc4[nH]3)cc2)c2cccc(O)c2n1 — inhibition (Huh-7; MTT; 20 µM): 33%
COc1ccc(NC(=O)c2c(Nc3ccccc3)sc(C#N)c2NC(=O)CNc2ccc(O)cc2)cc1 — viability (HepG2; SRB; 100 µM; 48 h): 53.9%
Cc1cc(Nc2ccc(C(=O)N/N=C/C3CCCCC3)cc2)c2cccc(O)c2n1 — inhibition (Huh-7; MTT; 20 µM): 41.1%
COc1cc(Nc2nccc(-c3cnn4nc(OC)ccc34)n2)cc(C(F)(F)F)c1 — IC50 (NCI-H292; ATP luminescence): 450 nM
CCOC(=O)c1ccc(NC(=O)C2=C3C(=Nc4ccccc43)NC2=O)cc1 — viability (HepG2; MTT; 12.5 µM; 24 h): 68.1%
CCOC(=O)Cc1sc(NCc2ncccn2)nc1-c1ccccn1 — CC50 (Huh-7): > 40 µM
COc1ccc(NC(=O)c2c(Nc3ccccc3)sc(C(=O)NN=Cc3ccc(C)cc3)c2NC(C)=O)cc1 — viability (HepG2; SRB; 1 nM; 48 h): 100%
Cc1cccc(/C=N/NC(=O)c2ccc(Nc3cc(C)nc4c(O)cccc34)cc2)n1 — inhibition (Huh-7; MTT; 20 µM): 53.1%
COc1ccc(NC(=O)c2c(Nc3ccccc3)sc(C#N)c2NC(=O)CNc2ccccc2[N+](=O)[O-])cc1 — viability (HepG2; SRB; 10 µM; 48 h): 84.6%
CO[C@]1(C(=O)N[C@@H](C)c2ccc(-n3cc(F)cn3)nc2)CC[C@H](c2nc(C)cc(Nc3cc(C)[nH]n3)n2)CC1 — GI50 (NCI-H292; ATP luminescence; 72 h): > 10000 nM
CC(C)C[C@H](NC(=O)[C@H](Cc1ccccc1)NC(=O)c1cnccn1)B(O)O — IC50 (NCI-H2009; ATP luminescence): 17 nM
CCOC(=O)c1ccc(-n2c(C)cc(C)c(C#N)c2=O)cc1 — viability (HepG2; MTT; 3.125 µM; 24 h): 100%
COc1ccc(NC(=O)c2c(Nc3ccccc3)sc(C(=O)NN=Cc3ccccc3)c2NC(C)=O)cc1 — viability (HepG2; SRB; 10 µM; 48 h): 65.3%
c1ccc(-c2csc(NCc3ncccn3)n2)nc1 — CC50 (Huh-7): > 40 µM
COc1ccc(NC(=O)c2c(Nc3ccccc3)sc(C#N)c2NC(=O)CNc2ccc([N+](=O)[O-])cc2)cc1 — viability (HepG2; SRB; 1 µM; 48 h): 68.4%
C[C@@H](NC(=O)[C@H](CCCCNC(=O)C(F)(F)F)NS(C)(=O)=O)C(=O)N[C@@H](CCCNC(=N)N)C(N)=O — EC50 (HEK-293T; MTT; 72 h): 3.68 to 46.1 µM
COc1ccc(NC(=O)c2c(Nc3ccccc3)sc(C(=O)NN=Cc3ccc(OC)c(O)c3)c2NC(C)=O)cc1 — viability (HepG2; SRB; 0.1 µM; 48 h): 63.7%
COc1ccc(/C=N/NC(=O)c2ccc(Nc3cc(C)nc4c(O)cccc34)cc2)cc1O — inhibition (Huh-7; MTT; 20 µM): 30.2%
CCCCCCCCCCCCNC(=S)NCCCC[C@H](NS(C)(=O)=O)C(=O)N[C@@H](C)C(=O)N[C@@H](CCCNC(=N)N)C(N)=O — EC50 (HEK-293T; MTT; 72 h): ~100 µM
Cc1cc(Nc2ccc(C(=O)N/N=C/c3ccc(N(C)C)cc3)cc2)c2cccc(O)c2n1 — inhibition (Huh-7; MTT; 20 µM): 69.9%
COc1ccc(NC(=O)c2c(Nc3ccccc3)sc(C#N)c2NC(=O)CNc2ccccc2Cl)cc1 — viability (HepG2; SRB; 10 nM; 48 h): 88.3%
C=CC(=O)N1CCC[C@@H](n2nc(-c3ccc(Oc4ccccc4)cc3)c3c(N)ncnc32)C1 — GI50 (Ramos; 48 h): > 10000 nM
Cc1cc(Nc2ccc(C(=O)N/N=C/c3ccncc3)cc2)c2cccc(O)c2n1 — inhibition (Huh-7; MTT; 20 µM): 76.9%
CCOC(=O)c1ccc(-n2c(C)cc(/C=C/c3ccc(OC)cc3)c(C#N)c2=O)cc1 — viability (HepG2; MTT; 1.56 µM; 24 h): 100%
COc1cc(N2CCC(N3CCN(C)CC3)CC2)ccc1Nc1ncc(Cl)c(Nc2ccccc2P(C)(C)=O)n1 — GI50 (NCI-H292; ATP luminescence; 72 h): 2760 nM
CCOC(=O)c1ccc(N2C(N)=C(C#N)C3(C(=O)Nc4ccccc43)C(C#N)=C2O)cc1 (centres unmarked) — viability (HepG2; MTT; 1.56 µM; 24 h): 94.2%
COc1ccc(NC(=O)c2c(Nc3ccccc3)sc(C#N)c2NC(=O)CNc2ccccc2)cc1 — viability (HepG2; SRB; 1 nM; 48 h): 102%
Cc1cc(Nc2ccc(C(=O)N/N=C/c3ccc[nH]3)cc2)c2cccc(O)c2n1 — inhibition (Huh-7; MTT; 20 µM): 68.3%
C=CC(=O)Nc1cc(-n2c(=O)ccc3cnc4ccc(-c5ccc(NS(C)(=O)=O)cc5)cc4c32)ccc1C — GI50 (Ramos; 48 h): 1800 nM
Cc1ccc(/C=N/NC(=O)c2ccc(Nc3cc(C)nc4c(O)cccc34)cc2)cc1 — inhibition (Huh-7; MTT; 20 µM): 62.5%
CCOC(=O)c1ccc(-n2c(C)cc(/C=C/c3ccc(OCC)cc3)c(C#N)c2=O)cc1 — viability (HepG2; MTT; 50 µM; 24 h): 53.1%
